One block for each compound: values may come before it. Active and inactive are the calls of the source. The rule behind the calls is not given here.
Experiments:
[1] = target: Ubiquitin carboxyl-terminal hydrolase isozyme L1 (Homo sapiens) (UniProt P09936); experiment: Inhibition of UCHL1 (unknown origin) using SRK59 as fluorescent probe at 2 uM preincubated for 1 hr followed by SRK59 addition for 30 mins by Gel-based competition assay; conditions: time 90.0 min
Summary of the method: (§1)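 Recombinant PARK7 and UCHL1 (1 μM each, mixed) or PARK7 alone, in 50 mM Tris-HCl, 150 mM NaCl, 2 mM TCEP, pH 7.5. Treated with compound at 2 μM or a serial dilution for 1 h at 37 °C. Then 8RK59 probe (2 μM final) added for 30 min at 37 °C. Run on SDS-PAGE; remaining labelling read by fluorescence scan.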

[2] = target: T1, Parkinson disease protein 7 (Homo sapiens) (UniProt Q99497); experiment: Inhibition of N-terminal GST-tagged human recombinant PARK7 expressed in Escherichia coli BL21(DE3)Rosetta2 cells using SRK59 as fluorescent probe at 2 uM preincubated for 1 hr followed by SRK59 addition for 30 mins by Gel-based competition assay; conditions: time 90.0 min; summary of the method: as §1
T1 sequence (whole entry): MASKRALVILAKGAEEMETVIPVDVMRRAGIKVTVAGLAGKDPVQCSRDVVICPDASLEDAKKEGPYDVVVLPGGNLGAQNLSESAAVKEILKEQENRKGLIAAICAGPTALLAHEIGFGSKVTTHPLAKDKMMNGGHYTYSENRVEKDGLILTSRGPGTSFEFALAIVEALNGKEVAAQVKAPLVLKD

[3] = target: T1, Parkinson disease protein 7 (Homo sapiens); experiment: Binding affinity to N-terminal GST-tagged human recombinant PARK7 expressed in Escherichia coli BL21(DE3)Rosetta2 cells at 1 uM measured after 1 hr by fluorescence scanning analysis
Summary of the method: (§2)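 Purified recombinant PARK7 (GST-tagged in E. coli BL21(DE3) Rosetta2, tag removed by 3C protease, then gel filtration), 1 μM final. Incubated with probe at 0, 0.1, 0.5, 1, 2, 5 or 10 μM for 1 h at 37 °C in 50 mM Tris-HCl, 150 mM NaCl, 2 mM TCEP, pH 7.5. Stopped with LDS sample buffer, run on SDS-PAGE, read by fluorescence scan, then Coomassie stain.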

[4] = target: T1, Parkinson disease protein 7 (Homo sapiens); experiment: Binding affinity to N-terminal GST-tagged human recombinant PARK7 expressed in Escherichia coli BL21(DE3)Rosetta2 cells at 2 uM measured after 1 hr by coomassie staining based analysis; summary of the method: as §2
[5] = target: T1, Parkinson disease protein 7 (Homo sapiens); experiment: Binding affinity to PARK7 in human HEK293T cells at 0.5 uM incubated for 1 hr by fluorescence scanning based analysis; format: cell-based
[6] = target: T1, Parkinson disease protein 7 (Homo sapiens); experiment: Binding affinity to PARK7 in human HEK293T cells at 0.5 to 1 uM incubated for 1 hr by western blot analysis; format: cell-based; conditions: dose 0.5-1 µM
[7] = target: T1, Parkinson disease protein 7 (Homo sapiens); experiment: Binding affinity to N-terminal GST-tagged human recombinant PARK7 expressed in Escherichia coli BL21(DE3)Rosetta2 cells at 1 uM measured after 1 hr by coomassie staining based analysis; summary of the method: as §2
[8] = target: T1, Parkinson disease protein 7 (Homo sapiens); experiment: Binding affinity to PARK7 in UCHL1 knockdown human HEK293T cells at 1 uM incubated for 1 hr by fluorescence scanning based analysis; format: cell-based
Summary of the method: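 HEK293T cells were siRNA-transfected with Dharmafect 1 and cultured 3 days, then lysed in Triton X-100/TCEP Tris buffer (pH 7.5) with protease inhibitors. Lysate labelled with probe at 1 μM final for 1 h at 37 °C. Read by SDS-PAGE Cy5 fluorescence scan (635/655 nm), then immunoblot for UCHL1/PARK7 with actin as loading control.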

[9] = target: T1, Parkinson disease protein 7 (Homo sapiens); experiment: Binding affinity to N-terminal GST-tagged human recombinant PARK7 expressed in Escherichia coli BL21(DE3)Rosetta2 cells at 2 uM measured after 1 hr by fluorescence scanning analysis; summary of the method: as §2
[10] = target: T1, Parkinson disease protein 7 (Homo sapiens); experiment: Binding affinity to PARK7 in human HEK293T cells at 1 uM incubated for 1 hr by fluorescence scanning based analysis; format: cell-based
[11] = target: T1, Parkinson disease protein 7 (Homo sapiens); experiment: Inhibition of PARK7 in human HEK293T cells assessed as reduction in JQ-92 labelled PARK7 band intensity at 1 uM incubated for 1 hr followed by incubation with JQ-92 for 30 mins by fluorescence scanning based analysis; format: cell-based; conditions: time 90.0 min
[12] = target: T1, Parkinson disease protein 7 (Homo sapiens); experiment: Inhibition of N-terminal GST-tagged human recombinant PARK7 expressed in Escherichia coli BL21(DE3)Rosetta2 cells using DiFMUAc as substrate at 12.5 to 100 uM preincubated with enzyme for 1 hr followed by substrate addition and measured for 1 hr by DiFMUAc assay based fluorescence analysis; conditions: dose 12.5-100 µM, time 2.0 hrs
Summary of the method: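 PARK7 GST fusion was expressed in E. coli BL21(DE3) Rosetta2, purified on glutathione beads, cut with 3C protease and polished by SEC. Enzyme at 0.1 μM final in PBS was preincubated with compound at 100, 37.5 or 12.5 μM final. DiFMUAc was then added at 300 μM final, and fluorescence (ex/em 350/450 nm) was monitored for 1 h. Run in triplicate.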

[13] = target: T1, Parkinson disease protein 7 (Homo sapiens); experiment: Inhibition of PARK7 in human HEK293T cells assessed as reduction in JQ-92 labelled PARK7 band intensity at 0.1 to 50 uM incubated for 1 hr followed by incubation with JQ-92 for 30 mins by fluorescence scanning based analysis; format: cell-based; conditions: dose 0.1-50 µM, time 90.0 min
[14] = target: Ubiquitin carboxyl-terminal hydrolase isozyme L1 (Homo sapiens) (UniProt P09936); experiment: Inhibition of UCHL1 in human HEK293T cells assessed as reduction in Rho-Ub-PA-labelled UCHL1 band intensity at 5 uM incubated for 1 hr followed by incubation with Rho-Ub-PA for 30 mins by fluorescence scanning based analysis; format: cell-based; conditions: time 90.0 min
[15] = target: T1, Parkinson disease protein 7 (Homo sapiens); experiment: Binding affinity to N-terminal GST-tagged human recombinant PARK7 expressed in Escherichia coli BL21(DE3)Rosetta2 cells at 5 uM measured after 1 hr by coomassie staining based analysis; summary of the method: as §2
[16] = target: T1, Parkinson disease protein 7 (Homo sapiens); experiment: Binding affinity to N-terminal GST-tagged human recombinant PARK7 expressed in Escherichia coli BL21(DE3)Rosetta2 cells at 5 uM measured after 1 hr by fluorescence scanning analysis; summary of the method: as §2
[17] = target: Ubiquitin carboxyl-terminal hydrolase isozyme L1 (Homo sapiens) (UniProt P09936); experiment: Inhibition of UCHL1 (unknown origin) using SRK59 as fluorescent probe at 20 uM preincubated for 1 hr followed by SRK59 addition for 30 mins by Gel-based competition assay; conditions: time 90.0 min; summary of the method: as §1
[18] = target: T1, Parkinson disease protein 7 (Homo sapiens); experiment: Inhibition of PARK7 in human HEK293T cells assessed as reduction in JQ-92 labelled PARK7 band intensity incubated for 1 hr followed by incubation with JQ-92 for 30 mins by fluorescence scanning based analysis; format: cell-based; conditions: dose 0.1-20 µM, time 90.0 min, DDE = dose-dependent effect
[19] = target: T1, Parkinson disease protein 7 (Homo sapiens); experiment: Inhibition of N-terminal GST-tagged human recombinant PARK7 expressed in Escherichia coli BL21(DE3)Rosetta2 cells using SRK59 as fluorescent probe at 1 to 2 uM preincubated for 1 hr followed by SRK59 addition for 30 mins by Gel-based competition assay; conditions: dose 1-2 µM, time 90.0 min; summary of the method: as §1
[20] = target: T1, Parkinson disease protein 7 (Homo sapiens); experiment: Inhibition of N-terminal GST-tagged human recombinant PARK7 expressed in Escherichia coli BL21(DE3)Rosetta2 cells using SRK59 as fluorescent probe at 0.5 uM preincubated for 1 hr followed by SRK59 addition for 30 mins by Gel-based competition assay; conditions: time 90.0 min; summary of the method: as §1

Sequence of Ubiquitin carboxyl-terminal hydrolase isozyme L1 (Homo sapiens) (P09936 whole entry, looked up): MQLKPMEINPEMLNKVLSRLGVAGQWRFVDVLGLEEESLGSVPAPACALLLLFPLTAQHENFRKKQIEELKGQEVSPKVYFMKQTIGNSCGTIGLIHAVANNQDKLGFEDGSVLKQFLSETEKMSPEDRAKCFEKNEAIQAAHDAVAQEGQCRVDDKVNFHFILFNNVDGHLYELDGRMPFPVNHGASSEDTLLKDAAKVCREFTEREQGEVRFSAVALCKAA

- inhibition [1]: 100%
- inhibition [2]: Active
Structure (SMILES): CN1C(=O)CC(C(=O)N2CCc3nc(NC(=O)[C@H]4CCN(C#N)C4)sc3C2)[C@@H]1c1cccnc1 (stereo partly drawn)

- inhibition [1]: 100%
- inhibition [2]: Active
Structure (SMILES): N#CN1CC[C@H](C(=O)Nc2nc3c(s2)CN(C(=O)Cc2ccncc2)CC3)C1

- inhibition [14]: Active
Structure (SMILES): N#CN1CC[C@H](C(=O)Nc2ncc(N3CCOCC3)s2)C1

- Activity [15]: Active
- Activity [16]: Active
Structure (SMILES): CC1=CC(C)=[N+]2C1=C(CCCCc1cn(CC(=O)N3CCc4nc(NC(=O)[C@@H]5CCN(C#N)C5)sc4C3)nn1)c1c(C)cc(C)n1[B-]2(F)F

- inhibition [1]: 100%
- inhibition [2]: Active
Structure (SMILES): N#CN1CC[C@H](C(=O)Nc2nc3c(s2)CN(C(=O)CCCCBr)CC3)C1

- inhibition [17]: Active
- inhibition [18]: Dde
- inhibition [19]: 100%
- inhibition [20]: Active
- inhibition [2]: 100%
Structure (SMILES): N#CN1CC[C@@H](C(=O)Nc2nc3c(s2)CN(C(=O)CN=[N+]=[N-])CC3)C1

- inhibition [1]: Active
- inhibition [14]: Active
Structure (SMILES): N#CN1CC[C@H](C(=O)Nc2nc3c(s2)CN(C(=O)CN=[N+]=[N-])CC3)C1

Continued, compound first:

Structure (SMILES): CC[N+]1=C(/C=C/C=C/C=C2/N(CCCCCC(=O)NCCCc3cn(CC(=O)N4CCc5nc(NC(=O)[C@@H]6CCN(C#N)C6)sc5C4)nn3)c3ccc(S(=O)(=O)O)cc3C2(C)C)C(C)(C)c2cc(S(=O)(=O)[O-])ccc21
- Activity [3]: Active
- Activity [4]: Active
- Activity [5]: Active
- Activity [6]: Active
- Activity [7]: Active
- Activity [8]: Active
- Activity [9]: Active
- Activity [10]: Active

Structure (SMILES): O=c1ccc(NS(=O)(=O)c2cccc(S(=O)(=O)F)c2)c[nH]1
- inhibition [11]: 100%
- inhibition [12]: Active
- inhibition [13]: Active

Structure (SMILES): CCC(C)c1ccc(NC(=O)CCl)cc1 (stereo not drawn)
- inhibition [12]: Active
- inhibition [13]: Active

Structure (SMILES): O=C(O)c1csc(C(=O)CCl)c1
- inhibition [12]: Active
- inhibition [13]: Active

Structure (SMILES): N#CN1CC[C@@H](C(=O)Nc2nc3c(s2)CN(C(=O)Cn2cc(CCCNC(=O)c4ccc(-c5c6ccc(=N)cc-6oc6cc(N)ccc56)c(C(=O)O)c4)nn2)CC3)C1
- Activity [3]: Active
- Activity [7]: Active

Reference: ChEMBL document CHEMBL5104184, “Chemical Toolkit for PARK7: Potent, Selective, and High-Throughput” (J Med Chem, 2022)
